In the library only some 3.5% were active in any assay of this set; here they are far more common.
Env fusion inh = inhibitors of HIV Env-mediated cell fusion; inhibition, % at 12.3 µM; HeLa-JRFL Env/CEM21 cell fusion, luciferase; 360,000 compounds, 1.1% hits;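 active means mean replicate inhibition score of at least 50 and every replicate individually at or above 50; inconclusive means only one of the two criteria met; inactive means mean below 50 and not all replicates reaching 50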
Wnt bcat act = activates Wnt/beta-catenin signaling in a reporter cell assay. 300,000 compounds, 1.2% hits. activator, plate reader. activation, % at 9.35 µM; in the data active means activation above about 30%, passing the limit was not always enough; inconclusive means no clear call, values can overlap the other calls
ERAP1 HTS inh = inhibitors of human ERAP1 aminopeptidase. Q9NZ08. recombinant ERAP1, Leu-AMC fluorescence, 60 min. inhibition, % at 10.7 µM. 340,000 compounds, 0.15% hits;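 active means mean replicate inhibition of at least 30%, or all replicates individually reaching that 30% level; inactive means mean below 30% and not every replicate reaching it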
Target sequence (Q9NZ08 whole entry, looked up): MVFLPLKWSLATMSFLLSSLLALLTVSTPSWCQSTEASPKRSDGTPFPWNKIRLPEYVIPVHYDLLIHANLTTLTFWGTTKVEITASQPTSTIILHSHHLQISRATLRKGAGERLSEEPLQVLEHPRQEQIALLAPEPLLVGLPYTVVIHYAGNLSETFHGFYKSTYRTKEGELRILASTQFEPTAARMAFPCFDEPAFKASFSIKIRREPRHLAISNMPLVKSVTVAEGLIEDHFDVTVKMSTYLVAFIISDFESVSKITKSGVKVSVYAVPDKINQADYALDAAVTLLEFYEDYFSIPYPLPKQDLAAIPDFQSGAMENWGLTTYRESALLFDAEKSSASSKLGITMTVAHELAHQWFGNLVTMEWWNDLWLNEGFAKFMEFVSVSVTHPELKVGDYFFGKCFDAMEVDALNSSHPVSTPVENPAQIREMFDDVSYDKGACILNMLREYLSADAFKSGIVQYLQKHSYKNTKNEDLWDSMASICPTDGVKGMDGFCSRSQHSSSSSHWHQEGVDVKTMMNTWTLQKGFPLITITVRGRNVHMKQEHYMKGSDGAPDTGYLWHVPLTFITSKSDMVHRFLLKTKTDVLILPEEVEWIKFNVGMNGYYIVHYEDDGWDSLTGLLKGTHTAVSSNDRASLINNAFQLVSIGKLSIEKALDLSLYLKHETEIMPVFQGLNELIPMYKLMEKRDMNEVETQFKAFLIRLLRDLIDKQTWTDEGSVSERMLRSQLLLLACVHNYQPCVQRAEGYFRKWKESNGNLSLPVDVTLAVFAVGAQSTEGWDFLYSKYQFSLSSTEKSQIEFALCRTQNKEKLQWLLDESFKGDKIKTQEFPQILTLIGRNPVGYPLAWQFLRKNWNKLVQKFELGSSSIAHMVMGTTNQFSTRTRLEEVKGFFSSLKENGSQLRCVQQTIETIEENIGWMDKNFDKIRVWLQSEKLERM
MITF act = activators of MITF-driven TRPM1 promoter activity in SK-MEL-5 cells; activation, % at 12.5 µM; SK-MEL-5 TRPM1-promoter luciferase, 24 h; % of positive control, neutral wells = 0; 300,000 compounds, 0.75% hits;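 active means mean activation of at least 80% with every replicate also reaching 80%; inconclusive means mean reaches 80% but some replicate falls short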
esBAF inh = SWI/SNF esBAF complex inhibition | mouse ES cells, Bmi1-luciferase knock-in reporter, 24 h; 100% = twice the neutral-well signal | reporter increase, % at 12.5 µM | 350,000 compounds, 2% hits | AID 602393; in the data active means activation above about 40%; inconclusive means no clear call, values can overlap the other calls;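 further: a rise in the Bmi1 reporter signal indicates esBAF inhibition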
Cneo AK release = causes C. neoformans cell lysis. adenylate kinase release luminescence, 4 h; normalised: neutral wells 0, clomiphene wells 100. lysis activity, % at 15 µM. 360,000 compounds, 0.2% hits. AID 651654;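 active means mean lysis activity across replicates of at least 80%, whatever share of replicates individually reach that level; inactive means mean lysis activity below 80%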
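Assay system: log-phase C. neoformans yeast / Quantity: yeast cell density of 5 × 10^6 cells/mL / Medium: fresh YPD growth medium / Compound: single dose / Timing: static 4 h at 37 °C with compound, 1 h detection / Measured by: adenylate kinase release luminescence / Read-out: lysis from increased AK signal / Benchmarks: Clomiphene as positive lysis control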
A number is an active result; - = inactive; ? = inconclusive; . = no result shown; [ ] = another dose, or the depositor's remark.

SMILES | Env fusion inh | Wnt bcat act | ERAP1 HTS inh | MITF act | esBAF inh | Cneo AK release
O=C(C[C@H]1CC[C@@H](NS(=O)(=O)c2ccc(F)cc2)[C@@H](CO)O1)NCCc1ccncc1 | - | . | - | . | - | -
COc1ccc(S(=O)(=O)N(C)C[C@H]2OCCCC[C@@H](C)Oc3ccc(NC(=O)c4ccncc4)cc3C(=O)N([C@@H](C)CO)C[C@H]2C)cc1 | - | . | - | . | - | -
CCCC(=O)Nc1nc2ccc(C(=O)OCC)cc2s1 | - | - | - | 92.1 | 65.1 | -
CC[N+](C)(CC)CCOC(=O)C(O)(c1ccccc1)C1CCCCC1 (stereo unspecified) | - | - | - | - | - | -
O=C(/C=C\c1ccccc1)Nc1nccs1 | - | 39 | . | - | . | -
Cc1ccc(OCC(=O)O/N=C(\N)c2ccccn2)cc1C | - | 39 | - | . | . | -
C[C@@H]1CN([C@@H](C)CO)C(=O)c2cc(NC(=O)Nc3ccc4c(c3)OCO4)ccc2O[C@@H]1CN(C)Cc1ccc(C(=O)O)cc1 | . | . | - | . | - | -
C(=N\Nc1nc2ccccc2[nH]1)/c1ccc2c(c1)OCO2 | - | - | - | 116 | . | .
CCC(NC(=O)c1cncc(Br)c1)c1ccccc1 (stereo unspecified) | - | 31 | . | - | - | -
COc1ccc(C(CC(=O)c2ccc(C)cc2)Sc2ccccc2N)cc1 (stereo unspecified) | - | 47 | - | . | 60 | -
CCOc1ccc(/C=N/NC(=O)c2ccoc2C)cc1OC | - | - | - | - | 48.5 | -
Cc1ccc(/C=C/C(=O)c2nc3ccccc3[nH]2)cc1 | - | 37 | . | - | - | -
C/C(=N\Nc1nc2ccccc2[nH]1)c1ccccn1 | 65 | - | - | - | - | -
CCCC[C@H](CN(N=O)[C@@H](Cc1ccccc1)CN(C)N=O)N(CCc1ccccc1)N=O | 88.4 | - | - | - | - | -
CCOc1ccc2nc(SCc3ccc(OC)cc3)sc2c1 | - | . | . | - | . | .
COC(=O)c1c(-c2ccncc2)csc1NC(=O)c1ccoc1C | - | . | . | 88 | - | -
O=C1NCCN/C1=C\C(=O)c1ccc(Br)cc1 | - | 63.0 | - | . | . | -
CCOC(=O)c1c(-c2ccccc2)csc1NC(=O)CCN1C(=O)c2ccccc2C1=O | - | . | - | - | - | -
COc1ccc(/C=N/Nc2nc(Nc3ccccc3)nc(N3CCCCC3)n2)cc1OC | - | - | . | . | - | -
CSc1cccc(CNC(=O)C2CCC(=O)N(CCc3ccccc3)C2)c1 (stereo unspecified) | - | 46 | - | . | - | -
COC(=O)C[C@@H]1CC[C@@H]2[C@H](COc3ccc(NC(=O)Nc4cccc(C)c4)cc3C(=O)N2C)O1 | - | . | - | . | - | -
C[C@@H]1CN([C@H](C)CO)C(=O)c2cccc(NS(=O)(=O)c3cn(C)cn3)c2O[C@H]1CN(C)Cc1ccc2c(c1)OCO2 | - | . | - | . | - | -
C[C@@H]1CN([C@@H](C)CO)C(=O)c2cc(NC(=O)C3CC3)ccc2O[C@H]1CN(C)Cc1ccc2c(c1)OCO2 | - | . | - | . | - | 101
CCOC(=O)C1CCN(C(=O)c2cc3cc(C)ccc3[nH]2)CC1 | - | 33.7 | - | . | - | -
CCOC(=O)c1ccc(NC(=O)c2ccco2)cc1 | - | - | - | - | 71.8 | -
SMILES | Env fusion inh | Wnt bcat act | ERAP1 HTS inh | MITF act | esBAF inh | Cneo AK release
C[N+]1(CC(=O)OCCCc2ccccc2)CCCCC1 | - | - | - | - | - | -
COc1cc(OC)c(NC2c3ccccc3C(=O)N2c2cc(C)ccn2)cc1Cl (stereo unspecified) | - | 38.5 | - | . | - | -
NS(=O)(=O)c1ccc(CNc2ccc3ccccc3n2)cc1 | - | - | - | . | 52 | -
Cn1cnnc1SCC(=O)Nc1ccc2nc(SCc3ccccc3F)sc2c1 | . | - | - | 106 | 64 | -
COc1cccc(NC(=O)N(C)C[C@H]2OCc3ccccc3-c3c(n(C)c4ccccc34)C(=O)N([C@@H](C)CO)C[C@@H]2C)c1 | 55[16.7 µM] | . | - | . | - | -
Cc1ccc(/C=C2\SC(=S)N(CCC(=O)NNC(=O)c3ccccc3O)C2=O)cc1 | - | - | - | - | - | -
N/C(=N\OC(=O)COc1ccccc1)c1ccccn1 | - | 48 | - | - | 49 | .
CCNC(=O)[C@H]1[C@H](CO)[C@H]2Cn3c(ccc(-c4cccc(F)c4)c3=O)[C@H]2N1Cc1cc(F)ccc1F | . | . | - | . | - | -
O=C(Oc1cccc(/C=N/Nc2nc(Nc3ccccc3)nc(N3CCOCC3)n2)c1)c1ccco1 | - | - | . | 103 | . | .
Cc1cccc(NC(=O)c2sc3nc(N)c(C#N)cc3c2N)c1 | - | . | . | 106.3 | . | .
C/C(=N\Nc1nc2ccccc2[nH]1)c1cc2ccccc2o1 | - | . | . | - | . | .
C[C@@H]1CN([C@H](C)CO)C(=O)c2cc(N(C)C)ccc2O[C@@H]1CN(C)C(=O)Nc1ccc(C(F)(F)F)cc1 | . | . | - | . | - | 107.2
CC(C)c1nnc(NC(=O)c2ccc3c(c2)OCO3)s1 | - | - | - | - | . | .
COc1ccc2oc(C(=O)NC3CCCCC3)c(C)c2c1 | - | - | - | 112 | ? | -
COC(=O)CN1C(c2ccc(Cl)cc2)=Nc2ccc(Cl)cc2C1c1ccccc1 (stereo unspecified) | 80.3 | . | . | - | . | .
C[C@@H]1CN([C@@H](C)CO)C(=O)c2cccc(NC(=O)C3CCCCC3)c2O[C@H]1CN(C)C(=O)NC1CCCCC1 | - | . | - | . | - | -
O=C(c1cc(-c2cccc(O)c2)on1)N1CCCCC1 | - | 40 | - | - | - | -
Nc1[nH]nc2nc(N3CCOCC3)nc(-c3ccccc3)c12 | 67 | . | . | . | - | -
Cn1nccc1C(=O)N/N=C/c1ccccc1[N+](=O)[O-] | - | 41.4 | - | - | - | -
CC1(C)CC(=O)C(/C=N/n2cnc3ccccc3c2=O)=C(O)C1 | - | . | . | . | 49 | -
CCC(=O)OCC(=O)Nc1ccc(OC)cc1[N+](=O)[O-] | - | - | - | - | - | .
Clc1cccc(-c2nnc(SCc3nc4ccccc4[nH]3)n2Cc2ccco2)c1 | ? | - | . | . | - | -
Cc1nonc1CN(C)C(=O)c1cc(COc2ccc(F)cc2Cl)on1 | . | - | - | - | - | -
C/C(=N\S(=O)(=O)c1ccc(C)cc1)NC(=S)Nc1ccccc1 | - | - | - | - | . | .
Cc1ccc(S(=O)(=O)Nc2ccc3c(c2)C(=O)N([C@@H](C)CO)C[C@H](C)[C@@H](CN(C)C(=O)NC(C)C)OCCCC[C@@H](C)O3)cc1 | . | . | - | . | . | .
Cc1noc(C)c1NC(=O)NCC[C@H]1CC[C@@H](NC(=O)c2ccccc2)[C@H](CO)O1 | - | . | - | . | - | -
COc1cc(/C=C2\SC(=S)N(CC(=O)O)C2=O)ccc1OC(=O)c1ccco1 | - | - | - | - | - | -

Bioassay records as filed in PubChem.
